Activity calls are given as the source filed them. The rule behind the calls is not given here.

The values below come from ChEMBL document CHEMBL3792296, “Synthesis and antiproliferative activity of 9-benzylamino-6-chloro-2-methoxy-acridine derivatives as potent DNA-binding ligands and topoisomerase II inhibitors” (Eur J Med Chem, 2016).

The first assay concerns A549. The assay is described as follows: Antiproliferative activity against human A549 cells after 48 hrs by MTT assay. Particulars: A549, 48 h. It is filed as functional, cell-based. In outline: (§1)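 MTT assay: cells seeded at 4-8 × 10³ per well, incubated overnight at 37 °C in 5% CO₂, then given fresh medium with graded compound concentrations or equal DMSO for 48 h. MTT (5 mg/mL solution) added for a further 4 h, formazan dissolved in DMSO, absorbance read at 490 nm. Six cancer cell lines tested.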
`COc1ccc2nc3cc(Cl)ccc3c(NCc3ccc(C(F)(F)F)cc3)c2c1` showed a half-inhibitory concentration (IC50) of 6040 nM. That is a single-digit micromolar value.
Take `COc1ccc2nc3cc(Cl)ccc3c(NCc3cc(F)c(OC)c(F)c3)c2c1`: the half-maximal inhibitory concentration (IC50) stood at 1820 nM.
Still for that read-out and setting: the same measure for `COc1ccc2nc3cc(Cl)ccc3c(NCc3ccccc3F)c2c1`: 2820 nM; for `COc1ccc2nc3cc(Cl)ccc3c(NCc3ccccc3Br)c2c1`: 3000 nM.
The same measure, in the same setting: the same measure for `COc1ccc2nc3cc(Cl)ccc3c(NCc3cccc(C)c3)c2c1`: 2220 nM.
The compound `COc1ccc2nc3cc(Cl)ccc3c(NCc3ccc(Cl)cc3)c2c1` displayed an IC50 of 4200 nM.
Same read-out and setting: under `COc1cccc2c1C(=O)c1c(O)c3c(c(O)c1C2=O)C[C@@](O)(C(=O)CO)C[C@@H]3O[C@H]1C[C@H](N)[C@H](O)[C@H](C)O1` [DOXORUBICIN] stands 90 nM; under `COc1cc([C@@H]2c3cc4c(cc3[C@@H](O[C@@H]3O[C@@H]5CO[C@@H](C)O[C@H]5[C@H](O)[C@H]3O)[C@H]3COC(=O)[C@H]23)OCO4)cc(OC)c1O` [ETOPOSIDE], 3820 nM.
In turn, `COc1ccc2nc3cc(Cl)ccc3c(NCc3cccc(F)c3)c2c1` came in with an IC50 of 4190 nM.
The compound `COc1ccc2nc3cc(Cl)ccc3c(NCc3ccc(F)cc3)c2c1` returned an IC50 of 4050 nM. The IC50 values of the last two compounds are within 1.5-fold of each other.
On the same count and under the same terms, under `COc1cc(NS(C)(=O)=O)ccc1Nc1c2ccccc2nc2ccccc12` [AMSACRINE] stands 5960 nM; under `COc1ccc2nc3cc(Cl)ccc3c(NCc3ccc(F)c(F)c3)c2c1`, > 25000 nM; under `COc1ccc2nc3cc(Cl)ccc3c(NCc3ccc(C)cc3)c2c1`, 2630 nM.

Another assay concerns MCF7. In words: Antiproliferative activity against human MCF7 cells after 48 hrs by MTT assay. It is filed as functional, cell-based. To be noted: MCF7, 48 h. The essentials: as §1
In the case of `COc1cccc2c1C(=O)c1c(O)c3c(c(O)c1C2=O)C[C@@](O)(C(=O)CO)C[C@@H]3O[C@H]1C[C@H](N)[C@H](O)[C@H](C)O1` [DOXORUBICIN], the IC50 worked out at 810 nM.
`COc1cc(NS(C)(=O)=O)ccc1Nc1c2ccccc2nc2ccccc12` [AMSACRINE] had an IC50 of 26800 nM.

A further assay deals with HeLa. In words: Antiproliferative activity against human HeLa cells after 48 hrs by MTT assay. Format: functional, cell-based.
Conditions: not given
In outline: as §1
For the compound `COc1cccc2c1C(=O)c1c(O)c3c(c(O)c1C2=O)C[C@@](O)(C(=O)CO)C[C@@H]3O[C@H]1C[C@H](N)[C@H](O)[C@H](C)O1` [DOXORUBICIN], the IC50 came out at 780 nM. This lies in the sub-micromolar range.
`COc1cc([C@@H]2c3cc4c(cc3[C@@H](O[C@@H]3O[C@@H]5CO[C@@H](C)O[C@H]5[C@H](O)[C@H]3O)[C@H]3COC(=O)[C@H]23)OCO4)cc(OC)c1O` [ETOPOSIDE] registered a half-inhibitory concentration (IC50) of 41200 nM.
With `COc1cc(NS(C)(=O)=O)ccc1Nc1c2ccccc2nc2ccccc12` [AMSACRINE], the IC50 came out at 340 nM. This IC50 lies about 120-fold lower than the previous one.

Tested on in another assay: not listed separately
In words: Antiproliferative activity against human HCT116 cells after 48 hrs by MTT assay. Particulars: HCT-116, 48 h. Format: functional, cell-based. The essentials: as §1
`COc1cc([C@@H]2c3cc4c(cc3[C@@H](O[C@@H]3O[C@@H]5CO[C@@H](C)O[C@H]5[C@H](O)[C@H]3O)[C@H]3COC(=O)[C@H]23)OCO4)cc(OC)c1O` [ETOPOSIDE] gave an IC50 of 6030 nM.
Turning to `COc1cc(NS(C)(=O)=O)ccc1Nc1c2ccccc2nc2ccccc12` [AMSACRINE], the IC50 was determined as 930 nM.

Another assay relates to CCRF-CEM. The assay is described as follows: Antiproliferative activity against human CCRF-CEM cells after 48 hrs by MTT assay. Format: functional, cell-based.
Conditions: not given
The essentials: as §1
On the technique in general: Formazan colour is commonly taken as a measure of viable cells.
On to `COc1cccc2c1C(=O)c1c(O)c3c(c(O)c1C2=O)C[C@@](O)(C(=O)CO)C[C@@H]3O[C@H]1C[C@H](N)[C@H](O)[C@H](C)O1` [DOXORUBICIN], for which 52 nM corresponded to half-maximal inhibition (IC50).
On to `COc1cc([C@@H]2c3cc4c(cc3[C@@H](O[C@@H]3O[C@@H]5CO[C@@H](C)O[C@H]5[C@H](O)[C@H]3O)[C@H]3COC(=O)[C@H]23)OCO4)cc(OC)c1O` [ETOPOSIDE], for which 120 nM corresponded to half-maximal inhibition (IC50).
Same read-out and setting: under `COc1cc(NS(C)(=O)=O)ccc1Nc1c2ccccc2nc2ccccc12` [AMSACRINE] stands 180 nM.

In a further assay the target is T1, DNA topoisomerase 1 (Homo sapiens) (UniProt P11387).
T1 sequence (whole entry): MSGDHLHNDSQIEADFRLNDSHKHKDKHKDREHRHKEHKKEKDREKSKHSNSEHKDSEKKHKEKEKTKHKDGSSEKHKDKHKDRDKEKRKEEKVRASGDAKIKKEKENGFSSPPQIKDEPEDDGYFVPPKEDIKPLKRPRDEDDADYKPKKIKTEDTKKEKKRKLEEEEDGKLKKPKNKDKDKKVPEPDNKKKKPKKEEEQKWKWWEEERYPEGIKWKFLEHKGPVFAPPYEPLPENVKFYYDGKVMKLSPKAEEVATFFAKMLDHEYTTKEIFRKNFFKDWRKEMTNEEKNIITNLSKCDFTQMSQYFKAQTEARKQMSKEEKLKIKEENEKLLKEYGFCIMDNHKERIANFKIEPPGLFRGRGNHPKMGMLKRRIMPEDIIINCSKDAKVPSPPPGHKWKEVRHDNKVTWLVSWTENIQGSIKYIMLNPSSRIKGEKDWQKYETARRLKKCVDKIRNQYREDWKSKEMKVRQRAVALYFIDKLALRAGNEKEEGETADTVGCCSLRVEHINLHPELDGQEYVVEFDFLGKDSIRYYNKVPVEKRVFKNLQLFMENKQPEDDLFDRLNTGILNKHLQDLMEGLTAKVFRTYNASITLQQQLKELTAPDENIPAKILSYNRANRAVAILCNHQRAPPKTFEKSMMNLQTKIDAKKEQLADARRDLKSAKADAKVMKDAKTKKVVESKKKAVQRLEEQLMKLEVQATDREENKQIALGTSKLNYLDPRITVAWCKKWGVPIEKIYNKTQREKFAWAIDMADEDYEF
The assay is described as follows: Inhibition of human topoisomerase 1 assessed as reduction in enzyme-mediated relaxation of supercoiled pBR322 DNA at 50 to 100 uM after 10 to 15 mins by agarose gel electrophoresis.
Conditions: not given
In outline:
(§2)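 Relaxation of 500 ng supercoiled pBR322 by 1 unit human Topo I or Topo IIα, with or without compound, in 20 µL reaction buffer at 37 °C for 10-15 min. Reactions stopped with loading buffer, run on 0.8% agarose in TAE at 80 V for 30 min. Gels stained with ethidium bromide 2.5 µg/mL and viewed under UV.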
With `COc1ccc2nc3cc(Cl)ccc3c(NCc3ccc(F)cc3)c2c1`, the inhibition result was “Active”.

The target of a further assay is DNA topoisomerase 2-alpha (Homo sapiens) (UniProt P11388). The assay is described as follows: Inhibition of human recombinant topoisomerase 2-alpha expressed in Escherichia coli assessed as reduction in enzyme-mediated relaxation of supercoiled pBR322 DNA at 100 uM after 10 to 15 mins by agarose gel electrophoresis.
DNA topoisomerase 2-alpha (Homo sapiens), sequence (P11388 whole entry): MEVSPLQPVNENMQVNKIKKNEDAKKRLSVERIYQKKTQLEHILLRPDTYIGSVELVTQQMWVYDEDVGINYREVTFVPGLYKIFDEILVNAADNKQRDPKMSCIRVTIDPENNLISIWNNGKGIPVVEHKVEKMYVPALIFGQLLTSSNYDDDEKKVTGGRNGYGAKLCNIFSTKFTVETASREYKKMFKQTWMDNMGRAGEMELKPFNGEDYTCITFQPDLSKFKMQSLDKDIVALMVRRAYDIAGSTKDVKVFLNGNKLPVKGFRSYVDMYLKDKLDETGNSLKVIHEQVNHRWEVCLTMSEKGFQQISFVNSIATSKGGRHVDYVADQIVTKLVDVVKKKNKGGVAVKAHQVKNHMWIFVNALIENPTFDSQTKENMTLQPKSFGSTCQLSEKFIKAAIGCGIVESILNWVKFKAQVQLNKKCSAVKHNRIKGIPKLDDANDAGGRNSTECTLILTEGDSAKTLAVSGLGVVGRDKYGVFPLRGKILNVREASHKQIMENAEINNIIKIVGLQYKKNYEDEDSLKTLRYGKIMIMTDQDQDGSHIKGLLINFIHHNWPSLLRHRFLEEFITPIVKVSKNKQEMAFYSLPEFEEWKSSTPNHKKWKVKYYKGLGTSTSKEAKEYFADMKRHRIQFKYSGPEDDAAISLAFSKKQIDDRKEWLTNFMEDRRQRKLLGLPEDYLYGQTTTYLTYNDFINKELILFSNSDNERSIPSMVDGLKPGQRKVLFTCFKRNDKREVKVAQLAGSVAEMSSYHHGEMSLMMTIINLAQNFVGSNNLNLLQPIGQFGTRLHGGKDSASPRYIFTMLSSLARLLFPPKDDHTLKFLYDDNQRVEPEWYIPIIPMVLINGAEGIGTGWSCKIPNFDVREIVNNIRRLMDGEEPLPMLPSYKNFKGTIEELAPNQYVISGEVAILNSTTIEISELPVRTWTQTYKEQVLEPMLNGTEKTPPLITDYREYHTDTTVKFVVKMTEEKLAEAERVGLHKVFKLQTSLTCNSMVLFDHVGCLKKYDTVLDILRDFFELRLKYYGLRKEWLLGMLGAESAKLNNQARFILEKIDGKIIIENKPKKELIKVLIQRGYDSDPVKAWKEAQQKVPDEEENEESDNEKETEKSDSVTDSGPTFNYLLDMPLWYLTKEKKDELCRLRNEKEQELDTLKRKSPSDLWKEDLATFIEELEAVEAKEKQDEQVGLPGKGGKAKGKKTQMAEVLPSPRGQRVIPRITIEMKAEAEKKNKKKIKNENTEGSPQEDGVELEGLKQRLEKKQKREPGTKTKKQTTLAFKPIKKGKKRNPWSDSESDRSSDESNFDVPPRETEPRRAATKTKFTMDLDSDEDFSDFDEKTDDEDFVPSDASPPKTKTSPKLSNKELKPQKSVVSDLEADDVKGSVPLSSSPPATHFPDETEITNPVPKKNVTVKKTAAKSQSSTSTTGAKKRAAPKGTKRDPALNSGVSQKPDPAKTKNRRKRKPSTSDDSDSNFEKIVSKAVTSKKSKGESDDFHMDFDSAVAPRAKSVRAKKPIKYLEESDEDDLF
Conditions: not given
The essentials: as §2
With `COc1ccc2nc3cc(Cl)ccc3c(NCc3ccc(C(F)(F)F)cc3)c2c1`, the inhibition entry was “Active”.
On the same count and under the same terms, the same measure for `COc1ccc2nc3cc(Cl)ccc3c(NCc3cc(F)c(OC)c(F)c3)c2c1`: “Active”; for `COc1ccc2nc3cc(Cl)ccc3c(NCc3ccccc3F)c2c1`: “Active”.
As for `COc1ccc2nc3cc(Cl)ccc3c(NCc3ccccc3Br)c2c1`, the inhibition result is “Active”.
The same measure, in the same setting: under `COc1ccc2nc3cc(Cl)ccc3c(NCc3cccc(C)c3)c2c1` stands “Active”; under `COc1ccc2nc3cc(Cl)ccc3c(NCc3ccc(Cl)cc3)c2c1`, “Active”; under `COc1ccc2nc3cc(Cl)ccc3c(NCc3cccc(F)c3)c2c1`, “Active”.
`COc1ccc2nc3cc(Cl)ccc3c(NCc3ccc(F)cc3)c2c1`: the inhibition entry was “Active”.
With `COc1ccc2nc3cc(Cl)ccc3c(NCc3ccc(F)c(F)c3)c2c1`, the inhibition result is “Active”.
Regarding `COc1ccc2nc3cc(Cl)ccc3c(NCc3ccc(C)cc3)c2c1`, the inhibition entry was “Active”.

The target is the same in a further assay. The assay is described as follows: Inhibition of human recombinant topoisomerase 2-alpha expressed in Escherichia coli assessed as reduction in enzyme-mediated relaxation of supercoiled pBR322 DNA at 10 to 50 uM after 10 to 15 mins by agarose gel electrophoresis.
Conditions: not given
In outline:
as §2
In the case of `COc1cc([C@@H]2c3cc4c(cc3[C@@H](O[C@@H]3O[C@@H]5CO[C@@H](C)O[C@H]5[C@H](O)[C@H]3O)[C@H]3COC(=O)[C@H]23)OCO4)cc(OC)c1O` [ETOPOSIDE], the inhibition result was “Active”.

The subject of the next assay is Calf thymus DNA. In words: Binding affinity to calf thymus DNA after 5 mins by UV-vis spectrophotometry. Particulars: Bos taurus. Format: nucleic-acid assay. The essentials: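 ctDNA at 0-44 µM is added to compound at 10 µM final in Tris-HCl buffer (pH 7.4). UV-vis absorption spectra are recorded after 5 min standing. The binding constant K_b is taken from a plot of absorption data against DNA concentration.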
On to `COc1cc(NS(C)(=O)=O)ccc1Nc1c2ccccc2nc2ccccc12` [AMSACRINE], for which the Kb came to 1.36 ×10⁵ /M.

A further assay concerns A549. The assay is described as follows: Induction of DNA damage in human A549 cells assessed as tail DNA at 10 uM after 24 hrs by propidium iodide staining based comet assay (reference value: 0.02%).
Conditions: not given
It is filed as cell-based. In outline:
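Alkaline comet assay. About 10⁵ A549 cells per well incubated 12 h, then treated 24 h in serum-free medium against a DMSO control. Cells embedded in low-melting agarose, lysed 2 h, alkaline-unwound 0.5 h at 4 °C, electrophoresed at 300 mA for 25 min in the dark. Slides neutralized, PI-stained, 50 random cells scored for % tail DNA.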
Turning to `COc1cc([C@@H]2c3cc4c(cc3[C@@H](O[C@@H]3O[C@@H]5CO[C@@H](C)O[C@H]5[C@H](O)[C@H]3O)[C@H]3COC(=O)[C@H]23)OCO4)cc(OC)c1O` [ETOPOSIDE], the Activity was 46.7%.

Usually IC50 stands for the concentration at which inhibition is half-maximal.
